The values below come from ChEMBL document CHEMBL1938298, “Synthesis and characterization of [¹²⁵I]2-iodo N-[(S)-{(S)-1-methylpiperidin-2-yl}(phenyl)methyl]3-trifluoromethyl-benzamide as novel imaging probe for glycine transporter 1” (Bioorg Med Chem, 2011).

The source made the active and inactive calls. The rule behind the calls is not given here.

The test system of data set [1] is Mus musculus. The data set can be described thus: In vivo binding affinity to GlyT1 in ddY mouse brain hippocampus at 33.3 kBq, iv after 60 mins in presence of nonradioactive compound 2 mg/kg, iv administered 15 mins prior to compound administration relative to control. As to conditions: tested as the 125I-labelled form. Also on record: dose 2 mg/kg. Type of data set: functional, organism-based. In a few lines:
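Male ddY mice (6 W, 30–35 g) were given [125I]5 (ca. 33.3 kBq, 0.1 mL) iv via tail vein. Blocker (2 mg/kg in 30% DMSO/saline) was given iv 15 min before the tracer. Mice were killed 30 or 60 min after injection and the brain regions were dissected and weighed. Gamma counting gave % dose/g, compared with control; n = 5–6.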

Data set [2] deals with Mus musculus. Kind of data set: In vivo binding affinity to GlyT1 in ddY mouse brain hippocampus at 33.3 kBq, iv after 60 mins in presence of N-Me-SSR504734 2 mg/kg, iv administered 15 mins prior to compound administration relative to control. Type of data set: functional, organism-based. More on the design: dose 2 mg/kg. As to conditions: tested as the 125I-labelled form. Put shortly:
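Male ddY mice (6 W, 30–35 g) were given blocker 2 mg/kg iv in 30% DMSO/saline 15 min before [125I] tracer (ca. 33.3 kBq, 0.1 mL, tail vein). Killed 60 min after tracer injection. Brain dissected into regions including hippocampus, weighed and gamma counted, giving % dose/g and region-to-blood ratio versus control. Mean ± SD, n = 5–6; Kruskal–Wallis with Dunn's post-test.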

Data set [3] addresses T1, Sodium- and chloride-dependent glycine transporter 1 (Rattus norvegicus) (UniProt P28572).
T1 sequence (whole entry): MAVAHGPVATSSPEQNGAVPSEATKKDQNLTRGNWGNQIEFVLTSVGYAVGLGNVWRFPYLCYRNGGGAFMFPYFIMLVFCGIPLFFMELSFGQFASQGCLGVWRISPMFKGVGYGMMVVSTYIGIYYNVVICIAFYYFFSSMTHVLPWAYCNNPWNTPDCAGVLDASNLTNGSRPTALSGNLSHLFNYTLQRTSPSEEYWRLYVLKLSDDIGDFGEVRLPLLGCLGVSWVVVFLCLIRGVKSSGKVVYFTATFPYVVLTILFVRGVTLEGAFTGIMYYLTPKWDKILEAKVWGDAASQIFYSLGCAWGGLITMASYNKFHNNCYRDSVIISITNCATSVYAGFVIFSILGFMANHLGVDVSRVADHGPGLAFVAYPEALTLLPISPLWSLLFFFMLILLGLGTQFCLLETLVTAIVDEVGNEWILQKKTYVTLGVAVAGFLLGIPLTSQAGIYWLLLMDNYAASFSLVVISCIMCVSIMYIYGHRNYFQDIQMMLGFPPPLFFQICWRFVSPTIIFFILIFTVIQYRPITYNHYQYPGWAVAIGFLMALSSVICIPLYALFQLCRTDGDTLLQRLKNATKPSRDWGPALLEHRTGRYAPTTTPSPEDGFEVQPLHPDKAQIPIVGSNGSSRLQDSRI
Kind of data set: Binding affinity to GlyT1 in rat brain thalamus at 0.03 to 0.04 nM preincubated for 20 mins in binding buffer before compound addition measured after 30 mins by autoradiography in presence of 0.01 mM GlyT1 inhibitor SSR504734 relative to control. As to conditions: tested as the 125I-labelled form. It counts as tissue-based.

The target of data set [4] is T1, Sodium- and chloride-dependent glycine transporter 1 (Rattus norvegicus). The data set can be described thus: Binding affinity to GlyT1 in rat brain midbrain at 0.03 to 0.04 nM preincubated for 20 mins in binding buffer before compound addition measured after 30 mins by autoradiography in presence of 0.01 mM GlyT1 inhibitor SSR504734 relative to control. To be noted: tested as the 125I-labelled form. Type of data set: tissue-based. Put shortly: (§1)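 Rat brain sagittal sections (20 µm) preincubated 20 min at 25 °C in Tris-HCl buffer pH 7.5 (NaCl, KCl, MgCl2, CaCl2), then 30 min at 25 °C with [125I] tracer (100 kBq, 0.03–0.04 nM) plus competitor (10 µM; glycine 1 or 10 mM). Cold washes, imaging plate 3 days, ROI PSL minus background per mm². % control from ≥triplicate slices, three rats.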

Data set [5] relates to Mus musculus. The data set can be described thus: In vivo binding affinity to GlyT1 in ddY mouse brain midbrain at 200 kBq, iv after 60 mins by autoradiography relative to control. It counts as functional, organism-based. To be noted: tested as the 125I-labelled form.
Data set [6] has as its target T1, Sodium- and chloride-dependent glycine transporter 1 (Rattus norvegicus). The data set can be described thus: Binding affinity to GlyT1 in rat brain medullary region at 0.03 to 0.04 nM preincubated for 20 mins in binding buffer before compound addition measured after 30 mins by autoradiography in presence of 0.01 mM GlyT1 inhibitor HPCP relative to control. It counts as tissue-based. To be noted: tested as the 125I-labelled form. In a few lines: as §1

The target is the same in data set [7]. Kind of data set: Binding affinity to GlyT1 in rat brain medullary region at 0.03 to 0.04 nM preincubated for 20 mins in binding buffer before compound addition measured after 30 mins by autoradiography in presence of 10 mM GlyT1 substrate glycine relative to control. It counts as tissue-based. To be noted: tested as the 125I-labelled form. Put shortly: as §1

The target is the same in data set [8]. The data set can be described thus: Binding affinity to GlyT1 in rat brain corpus callosum at 0.03 to 0.04 nM preincubated for 20 mins in binding buffer before compound addition measured after 30 mins by autoradiography in presence of 0.01 mM GlyT1 inhibitor ALX5407 relative to control. Type of data set: tissue-based. As to conditions: tested as the 125I-labelled form. In a few lines:
as §1

Data set [9] has the same target. The data set can be described thus: Binding affinity to GlyT1 in rat brain corpus callosum at 0.03 to 0.04 nM preincubated for 20 mins in binding buffer before compound addition measured after 30 mins by autoradiography in presence of 10 mM GlyT1 substrate glycine relative to control. As to conditions: tested as the 125I-labelled form. Type of data set: tissue-based. Put shortly:
as §1

The subject of data set [10] is Kidney. The data set can be described thus: Drug uptake in ddY mouse kidney at 11.1 kBq, iv after 180 min by gamma counting. As to conditions: in vivo, 3 h. It counts as ADME, organism-based. Put shortly: (§2)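 Male ddY mice (6 weeks, 30–35 g) were given about 11.1 kBq of [125I]tracer in 0.1 mL i.v. via the tail vein. At each time point the animals were killed and organs dissected, weighed and gamma-counted. Uptake is expressed as % injected dose per gram of tissue, mean ± SD, n = 5–6.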

In data set [11] the test system is Lung. Kind of data set: Drug uptake in ddY mouse lung at 11.1 kBq, iv after 60 min by gamma counting. It counts as ADME, organism-based. To be noted: in vivo, 1 h. Put shortly: as §2
For data set [12], the system named is Stomach. The data set can be described thus: Drug uptake in ddY mouse stomach at 11.1 kBq, iv after 0.5 min by gamma counting. Type of data set: ADME, organism-based. As to conditions: in vivo. In a few lines:
as §2

As to `CN1CCCC[C@H]1[C@@H](NC(=O)c1cccc(C(F)(F)F)c1I)c1ccccc1`, the outcome in [1], in data set [2] and in data set [5] was Active. For the same compound, the Activity in data set [3] turned out to be 29.6%; in [4], 28.9%; in data set [6], 20.5%; in data set [7], 61.2%; in [8] it was 27.8%; in data set [9], 39.6%.

For the compound `CN1CCCC[C@H]1[C@@H](NC(=O)c1cccc(C(F)(F)F)c1[125I])c1ccccc1`, the Drug uptake in data set [10] was 6.97 % ID/g; in data set [11], 12.09 % ID/g; in data set [12], 0.83 % ID/g.
